Assays:
Plasmodium falciparum [1] = assay: Antiplasmodial activity against chloroquine-resistant Plasmodium falciparum FCB1-R/Colombia by [3H]hypoxanthine uptake; type: functional, organism-based
Procedure, shortened: (§1)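 Asexual erythrocytic stages kept in continuous culture (Trager and Jensen method). Each sample run as eight 4-fold dilutions, final 20 to 0.0012 µg/mL, in duplicate. IC50 and IC90 derived; number of independent experiments per value given separately.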

Plasmodium falciparum [2] = assay: Antiplasmodial activity against chloroquine-resistant Plasmodium falciparum W2/Indochina by [3H]hypoxanthine uptake; type: functional, organism-based; procedure, shortened: as §1
Plasmodium falciparum [3] = assay: Antiplasmodial activity against chloroquine-sensitive Plasmodium falciparum FCA 20/ Ghana by [3H]hypoxanthine uptake; type: functional, organism-based; procedure, shortened: as §1
HCT-116 = assay: Cytotoxicity against human HCT116 cells after 72 hrs by WST1 assay; type: cell-based; conditions: HCT-116, 72 h
Procedure, shortened: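 HCT-116 colon cancer cells were seeded at 5000 per well in medium containing the test drugs, with matched DMSO controls. After 72 h, WST-1 was added for 30 min at 37 °C. Absorbance was read against a cell-free medium plus WST-1 blank and expressed as percent of control. Two independent experiments were run, each in triplicate, and means ± SEM were calculated.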

[4] = Selectivity index, ratio of IC50 for human HCT116 cells to IC50 for chloroquine-resistant Plasmodium falciparum W2/Indochina; type: toxicity, cell-based, HCT-116; conditions: HCT116 cells versus Plasmodium falciparum W2/Indochina, read-out: Ratio IC50
Procedure, shortened: (§2)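 Selectivity index = IC50 in HCT-116 cells / IC50 in P. falciparum. Cell IC50: 5000 HCT-116 cells per well with drug, DMSO controls, 72 h incubation, then WST-1 for 30 min at 37 °C. Absorbance read against a cell-free blank and expressed as percent of control. Two independent experiments, each in triplicate, means ± SEM.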

[5] = Selectivity index, ratio of IC50 for human HCT116 cells to IC50 for chloroquine-sensitive Plasmodium falciparum FCA 20/ Ghana; type: toxicity, cell-based, HCT-116; conditions: HCT116 cells versus Plasmodium falciparum FCA 20/Ghana, read-out: Ratio IC50; procedure, shortened: as §2
[6] = Plasmodium falciparum, FCB1-R/Colombia
[7] = Plasmodium falciparum, W2/Indochina
[8] = Plasmodium falciparum, FCA 20/ Ghana

## C/C=C1/CN2CC[C@@]34c5ccccc5N5C([C@H]6[C@@H]7N(C(C)=O)c8ccccc8[C@@]78CCN7C/C(=C/C)[C@@H]6C[C@H]78)OC=C([C@H]1C[C@H]23)[C@H]54 (stereo not given in full)
Plasmodium falciparum [1]; [6]
  IC50: 2.12 µM
  IC90: 7.13 µM
Plasmodium falciparum [2]; [7]
  IC50: 3.31 µM
  IC90: 18.5 µM
Plasmodium falciparum [3]; [8]
  IC50: 4.58 µM
  IC90: 18.7 µM

## C[C@@H]1OC[C@H]2[C@@H]3C[C@H]4N(CC[C@]45c4ccccc4N[C@H]25)/C(=C/C2=CN4CC[C@]56c7ccccc7N[C@H]5[C@H](CO)[C@H]2C[C@H]46)[C@@H]31
Plasmodium falciparum [1]; [6]
  IC50: 5.27 µM
  IC90: 12.7 µM
Plasmodium falciparum [2]; [7]
  IC50: > 20 µM
Plasmodium falciparum [3]; [8]
  IC50: 9.77 µM
  IC90: 17.7 µM

## c1ccc2c(c1)C[C@H]1C3Nc4ccccc4C3CCN1C2 (stereo not given in full)
Plasmodium falciparum [1]; [6]
  IC50: 12.9 µM
  IC90: 47.4 µM
Plasmodium falciparum [2]; [7]
  IC50: 18.3 µM
  IC90: 89.5 µM
Plasmodium falciparum [3]; [8]
  IC50: 11.3 µM
  IC90: 42.2 µM

## C/C=C1\CN2CC[C@]34c5ccccc5N5[C@@H]6O[C@H]([C@H]([C@H]53)[C@H]1C[C@H]24)N1c2ccccc2[C@]23CCN4C/C(=C/C)[C@H](C[C@H]42)[C@H]6[C@H]13 (stereo in doubt; 53) [MATOPENSINE]
Plasmodium falciparum [1]
  IC50: 4.67 µM
  IC90: 24.8 µM
Plasmodium falciparum [2]
  IC50: 8.66 µM
  IC90: 86.7 µM
Plasmodium falciparum [3]
  IC50: 13.2 µM
  IC90: 73.3 µM

## CC1C2=CN3CCc4c([nH]c5ccc(O)cc45)C3CC2CC2NCCC3c4ccccc4N1C23 (stereo in doubt; 64) [JANUSSINE A]
Plasmodium falciparum [1]; [6]
  IC50: 15.9 µM
  IC90: 28.3 µM
Plasmodium falciparum [2]
  IC50: 12.7 µM
Plasmodium falciparum [2]; [7]
  IC90: 27.6 µM
Plasmodium falciparum [3]; [8]
  IC50: 9.55 µM
  IC90: 30.9 µM

## CC1C2=CN3CCc4c([nH]c5ccc(O)cc45)C3CC2CC2NCCC3c4ccccc4N1C23 (stereo in doubt; 65) [JANUSSINE A]
Plasmodium falciparum [1]
  IC50: 17 µM
  IC90: 33.1 µM
Plasmodium falciparum [2]
  IC50: 4.75 µM
  IC90: 27.8 µM
Plasmodium falciparum [3]
  IC50: 12.6 µM
  IC90: 34.9 µM

## C=CC1CN2CC[C@@]34c5cc(C(C)C6=CN7CC[C@]89c%10ccccc%10N[C@H]8[C@@H](CO)[C@H]6C[C@H]79)ccc5N[C@@H]3[C@@H](CO)[C@@H]1C[C@@H]24 (stereo in doubt; 67) [PANGANENSINE X]
Plasmodium falciparum [1]
  IC50: 13.5 µM
  IC90: 43.7 µM
Plasmodium falciparum [2]
  IC50: 17.4 µM
Plasmodium falciparum [2]; [7]
  IC90: 78.7 µM
Plasmodium falciparum [3]
  IC90: 68.2 µM
Plasmodium falciparum [3]; [8]
  IC50: 10.4 µM

## C=CC1CN2CC[C@@]34c5cc(C(C)C6=CN7CC[C@]89c%10ccccc%10N[C@H]8[C@@H](CO)[C@H]6C[C@H]79)ccc5N[C@@H]3[C@@H](CO)[C@@H]1C[C@@H]24 (stereo in doubt; 68) [PANGANENSINE X]
Plasmodium falciparum [1]; [6]
  IC50: 12.9 µM
  IC90: 26.1 µM
Plasmodium falciparum [2]
  IC90: 85.8 µM
Plasmodium falciparum [2]; [7]
  IC50: 17 µM
Plasmodium falciparum [3]
  IC50: 14.9 µM
Plasmodium falciparum [3]; [8]
  IC90: 34.8 µM

## CN1CCC2c3ccccc3N3C2[C@@H]1C[C@@H](C1=CCOC1=O)C[C@@H]3O (stereo not given in full) [AKAGERINE LACTONE]
Plasmodium falciparum [1]; [6]
  IC50: 27.5 µM
  IC90: 55.2 µM
Plasmodium falciparum [2]; [7]
  IC50: 25.9 µM
  IC90: 53.3 µM
Plasmodium falciparum [3]; [8]
  IC50: 17 µM
  IC90: 60.7 µM

## C[C@@H]1CC[C@H]2[C@@H](C)C(=O)O[C@@H]3O[C@@]4(C)CC[C@@H]1[C@]32OO4 [ARTEMISININ]
Plasmodium falciparum [1]; [6]
  IC50: 0.005 µM
  IC90: 0.013 µM
Plasmodium falciparum [2]; [7]
  IC50: 0.002 µM
  IC90: 0.017 µM

## CCN(CC)CCCC(C)Nc1ccnc2cc(Cl)ccc12 (stereo not given) [CHLOROQUINE]
Plasmodium falciparum [1]; [6]
  IC90: 0.084 µM
HCT-116
  IC50: 33.7 µM
Plasmodium falciparum [2]; [7]
  IC90: 1.75 µM
Plasmodium falciparum [3]; [8]
  IC90: 0.071 µM

## C/C=C1\CN2CCC3c4ccccc4NC3[C@@H]2C[C@@H]1CC1=NCCc2c1[nH]c1ccccc21 (stereo not given in full) [DIHYDROUSAMBARENSINE]
HCT-116
  IC50: 12 µM
Plasmodium falciparum [2]; [7]
  IC50: 0.032 µM
  IC90: 4.68 µM
[4]
  selectivity ratio: 375
[5]
  selectivity ratio: 14
Plasmodium falciparum [3]; [8]
  IC50: 0.857 µM
  IC90: 2.49 µM

## C=C1c2[nH]c3ccccc3c2CCN2C[C@@H](CC)CC[C@H]12 [EPINGOUNIENSINE]
Plasmodium falciparum [1]; [6]
  IC50: 16.3 µM
  IC90: 49.7 µM
Plasmodium falciparum [2]; [7]
  IC50: 15.8 µM
  IC90: 52.8 µM
Plasmodium falciparum [3]; [8]
  IC50: 7.8 µM
  IC90: 26.9 µM

## C/C=C1/CN2[C@@H](C3=C[C@@H]4[C@@H]5N(C3=O)c3ccccc3[C@@]53CCN5C/C(=C/C)[C@@H]4C[C@H]53)C[C@@]34c5ccccc5N5C(=O)CC=C([C@H]1C[C@H]23)[C@H]54 [ISOSUNGUCINE]
Plasmodium falciparum [2]; [7]
  IC50: 0.265 µM
  IC90: 1.72 µM
Plasmodium falciparum [3]; [8]
  IC50: 1.32 µM
  IC90: 7.06 µM

## C/C=C1/CN2CCc3c([nH]c4ccccc34)[C@@H]2C[C@@H]1C1=CN2c3ccccc3[C@]34CCN5C/C(=C/C)[C@H](C[C@H]53)[C@@H]([C@@H]1O)[C@H]24 [LONGICAUDATINE F]
Plasmodium falciparum [1]; [6]
  IC50: 11.7 µM
  IC90: 33.4 µM
Plasmodium falciparum [2]; [7]
  IC50: 9.58 µM
  IC90: 28.1 µM
Plasmodium falciparum [3]; [8]
  IC50: 7.7 µM
  IC90: 26.7 µM

## C=C1c2[nH]c3ccccc3c2CCN2C[C@H](CC)CC[C@H]12 [NGOUNIENSINE]
Plasmodium falciparum [1]; [6]
  IC50: 17.8 µM
  IC90: 62.8 µM
Plasmodium falciparum [2]; [7]
  IC50: 20.2 µM
  IC90: 70.1 µM
Plasmodium falciparum [3]; [8]
  IC50: 26.8 µM
  IC90: 71 µM

## C=C[C@H]1CN2CC[C@H]1C[C@H]2[C@H](O)c1ccnc2ccc(OC)cc12 [QUININE]
Plasmodium falciparum [1]; [6]
  IC50: 0.2 µM
  IC90: 2.74 µM
Plasmodium falciparum [2]; [7]
  IC50: 0.413 µM
  IC90: 1.72 µM
Plasmodium falciparum [3]; [8]
  IC50: 0.269 µM
  IC90: 1.91 µM

## C/C=C1/CN2CCc3c([nH]c4ccccc34)[C@@H]2C[C@@H]1C1CCC([C@H]2C[C@H]3c4[nH]c5ccccc5c4CCN3C/C2=C/C)C1 (stereo not given in full) [STRYCHNOFURANINE]
Plasmodium falciparum [1]; [6]
  IC50: 10.8 µM
  IC90: 33.5 µM
Plasmodium falciparum [2]; [7]
  IC50: 2.8 µM
  IC90: 16 µM
Plasmodium falciparum [3]; [8]
  IC50: 4.11 µM
  IC90: 15 µM

## C/C=C1/CN2CC[C@]34c5ccccc5N5C(=O)C([C@H]6C[C@]78c9ccccc9N9C(=O)C=C[C@@H]([C@H]97)[C@H]7C[C@@H]8N6C/C7=C/C)=C[C@H]([C@H]53)[C@H]1C[C@H]24 [SUNGUCINE]
HCT-116
  IC50: 6.2 µM
Plasmodium falciparum [2]; [7]
  IC50: 10.1 µM
  IC90: 33.2 µM
[4]
  selectivity ratio: 0.611
[5]
  selectivity ratio: 0.79
Plasmodium falciparum [3]; [8]
  IC50: 7.82 µM
  IC90: 26.3 µM

## C/C=C1/CN2CCc3c([nH]c4ccccc34)[C@@H]2C[C@@H]1C1=CN2c3ccccc3[C@]34CCN5C/C(=C/CO)[C@H](C[C@H]53)[C@@H]([C@@H]1O)[C@H]24 [TETRADEHYDROLONGICAUDATINE Y]
Plasmodium falciparum [2]; [7]
  IC50: 0.958 µM
  IC90: 12.1 µM
Plasmodium falciparum [3]; [8]
  IC50: 1.24 µM
  IC90: 7.97 µM

## C/C=C1/CN2CCc3c([nH]c4ccccc34)[C@@H]2C[C@@H]1Cc1nccc2c1[nH]c1ccccc12 [USAMBARENSINE]
Plasmodium falciparum [2]; [7]
  IC50: 0.594 µM
  IC90: 4.83 µM
Plasmodium falciparum [3]; [8]
  IC90: 4.41 µM

## C=C[C@H]1CN2CCc3c([nH]c4ccccc34)[C@@H]2C[C@@H]1C[C@H]1c2[nH]c3ccccc3c2CCN1C [USAMBARINE]
Plasmodium falciparum [2]; [7]
  IC50: 2.36 µM
  IC90: 7.29 µM
Plasmodium falciparum [3]; [8]
  IC50: 2.5 µM
  IC90: 9.21 µM
